The full list was thinned out, with hits kept by preference.
INS-1E ATP HTS: protection of INS-1E cells from cytokine death, primary screen, ATP luminescence, single point; 20,000 tested, 0.1% active; protection from cytokine-induced ATP loss, % at 10 µM; INS-1E cytokine-induced death, 48 h; normalised: neutral wells 0, positive control 100; AID 488910, 2010;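 active means mean replicate protection from cytokine-induced ATP loss at least 50% and at least 75% of replicates each reaching 50%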
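Material: INS-1E rat cells; Quantity: 8000 cells/well; Buffer or medium: phenol-red-free RPMI with 5% fetal bovine serum; Probe or stimulus: cytokine cocktail of IFN-γ, TNF-α and IL-1β; Compound dosing: single test concentration per compound, delivered by pin transfer; Incubation: 48 h co-treatment, 10 min post-lysis read; Signal: CellTiter-Glo luminescence.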
T cruzi HTS: inhibitors of intracellular Trypanosoma cruzi, primary screen, cell-based, plate reader, single point, set 2; activity score (inhibition), % at 5.01 µM; 22,000 tested, 4.9% active; intracellular Trypanosoma cruzi in host cells; in the data active means activity score above about 55%;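 further: parasites and compound incubated about four days before reading; 0% = median of neutral control wells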
A1 apoptosis 2: A1 inhibitors via caspase activation, primary screen, cell-based, luminescence, HTS, two replicates. MEF A1-2A-BIM cells, caspase-Glo luminescence, 3 h; percent of clofoctol response, DMSO zero. caspase activation, % (concentration not given with the values). 24,000 tested, under 10 active. AID 2465, 2010; in the data active means caspase activation above about 5.9%
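System: mouse embryonic fibroblasts co-expressing A1 and BIM (A1-2A-BIM), primed for A1 dependence; amount: 2500 cells/well; doses: 50 nL pinned compound; schedule: cells settled overnight, compound exposure 3 h at 37 °C, 5% CO2; detection: Caspase-Glo 3/7 luminescence, 1 h at room temperature; read-out: Caspase-3/7 activation, seen as rise in luminescence signal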
* hit, by the source's call; ? = inconclusive; · = not tested or not shown.

SMILES	INS-1E ATP HTS	T cruzi HTS	A1 apoptosis 2
C[C@H]1CN([C@@H](C)CO)C(=O)c2cccc(NC(=O)Nc3ccc(C(F)(F)F)cc3)c2O[C@H]1CN(C)S(=O)(=O)c1cccs1	-21.3	24.7	-0.9
COc1ccc(S(=O)(=O)Nc2ccc3c(c2)CC(=O)N([C@H](C)CO)C[C@@H](C)[C@@H](CN(C)S(=O)(=O)c2cccs2)O3)cc1	-1.1	76.8*	-1.1
O=C(CCCCCC(=O)N/N=C/c1ccc([N+](=O)[O-])c(O)c1)NO	-2.5	12.0	0.1
O=C(CCCCCC(=O)Nc1ccccc1O)N/N=C/c1ccc(S(=O)(=O)O)o1	·	·	0.7
COCCOC(=O)N1C(=O)[C@@]2(c3ccccc31)[C@H](C(=O)N1CCc3cc(OC)c(OC)cc3C1)[C@H]1C(=O)O[C@H](c3ccccc3)[C@H](c3ccccc3)N1[C@@H]2c1ccccc1OCCO	·	·	-0.4
C[C@H](CO)N1C[C@H](C)[C@@H](CN(C)S(=O)(=O)c2cccs2)Oc2c(NC(=O)Nc3ccc(C(F)(F)F)cc3)cccc2C1=O	-4.1	-9.9	0.3
C[C@H]1CN([C@@H](C)CO)C(=O)c2cccc(NC(=O)c3ccc(-c4nccs4)cc3)c2O[C@@H]1CN(C)Cc1ccc(-c2ccccc2)cc1	-29.1	70.3*	-0.8
C[C@@H]1CN([C@@H](C)CO)C(=O)Cc2cc(NS(=O)(=O)c3cccs3)ccc2O[C@@H]1CN(C)Cc1ccc(C(=O)Nc2ccccc2N)cc1	-6.5	62.5*	-0.1
COC(=O)CCCCCCC(=O)N/N=C/c1ccc(OCC(N)=O)cc1	12.5	-21.8	-0.2
C[C@@H]1CN([C@@H](C)CO)C(=O)c2cccc(NC(=O)C3CC3)c2O[C@@H]1CN(C)C(=O)Nc1ccc2c(c1)OCO2	13.6	-6.7	0.0
C[C@H]1CN([C@@H](C)CO)C(=O)c2cccc(NC(=O)NC3CCCCC3)c2O[C@H]1CN(C)Cc1ccc(-c2ccccc2)cc1	-19.4	-29.2	·
C[C@H]1CN([C@@H](C)CO)C(=O)Cc2cc(NC(=O)Nc3ccc(C(F)(F)F)cc3)ccc2O[C@@H]1CN(C)Cc1ccc(-c2ccccc2)cc1	-56.1	70.2*	·
C[C@@H]1CN([C@H](C)CO)C(=O)c2cc(NC(=O)Nc3cccc4ccccc34)ccc2O[C@H]1CN(C)Cc1ccc(Oc2ccccc2)cc1	·	53.2	1.3
COc1ccc(NC(=O)Nc2ccc3c(c2)C(=O)N([C@@H](C)CO)C[C@@H](C)[C@@H](CN(C)S(=O)(=O)c2cn(C)cn2)OCCCC[C@@H](C)O3)cc1	·	·	1.0
COc1ccc(CN(C)C[C@H]2Oc3ccc(NC(=O)Nc4ccc(C(F)(F)F)cc4)cc3CC(=O)N([C@@H](C)CO)C[C@H]2C)cc1	-26.3	68.1*	0.8
C[C@@H]1CCCCO[C@@H](CN(C)Cc2ccc(Cl)c(Cl)c2)[C@@H](C)CN([C@H](C)CO)C(=O)c2cc(NC(=O)Nc3ccc(C(F)(F)F)cc3)ccc2O1	-18.5	75.8*	·
C[C@@H]1CN([C@H](C)CO)C(=O)c2cccc(NC(=O)Nc3ccc(C(F)(F)F)cc3)c2O[C@H]1CN(C)C(=O)Nc1cccc2ccccc12	-16.6	-4.2	-0.5
C[C@@H]1CN([C@H](C)CO)C(=O)c2cccc(NC(=O)c3ccncc3)c2O[C@H]1CN(C)Cc1ccc2c(c1)OCO2	-9.4	87.1*	0.6
C[C@H](CO)N1C[C@H](C)[C@H](CN(C)CC2CC2)Oc2ccc(NC(=O)Nc3cccc4ccccc34)cc2CC1=O	·	·	0.7
O=C1O[C@H](c2ccccc2)[C@H](c2ccccc2)N2[C@H]1[C@@H](C(=O)NC[C@H](O)c1ccccc1)[C@]1(C(=O)Nc3ccc(C#CCCO)cc31)[C@H]2c1ccccc1OCCO	·	·	1.1
C[C@H](CO)N1C[C@H](C)[C@H](CN(C)Cc2ccc(C(=O)Nc3ccccc3N)cc2)Oc2ccc(NS(=O)(=O)c3ccc(F)cc3)cc2CC1=O	?	64.4*	·
COc1ccc(NC(=O)Nc2ccc3c(c2)CC(=O)N([C@@H](C)CO)C[C@@H](C)[C@@H](CN(C)Cc2ccc(C(=O)Nc4ccccc4N)cc2)O3)cc1	-17.9	60.1*	0.6
Cn1cc(/C=N\NC(=O)c2ccccc2O)c2ccccc21	13.8	-21.6	·
C[C@H](CO)N1C[C@H](C)[C@@H](CN(C)C(=O)Nc2ccccc2)Oc2c(NC(=O)Nc3cccc4ccccc34)cccc2C1=O	4.2	67.6*	·
O=C(N/N=C/c1cn(S(=O)(=O)c2ccccc2)c2ccccc12)c1ccccc1O	-24.6	-9.1	·
C[C@@H]1CN([C@@H](C)CO)C(=O)Cc2cc(NS(=O)(=O)c3ccc(Cl)cc3)ccc2O[C@@H]1CN(C)Cc1ccc(C(=O)Nc2ccccc2N)cc1	·	·	0.7

High-throughput results as filed in PubChem BioAssay.
